These results are taken from ChEMBL document CHEMBL1142695, “Discovery of functionally selective 7,8,9,10-tetrahydro-7,10-ethano-1,2,4-triazolo[3,4-a]phthalazines as GABA A receptor agonists at the alpha3 subunit” (J Med Chem, 2005).

One may read the Ki as a measure of affinity in units of concentration, obtained from inhibition or displacement.

Holding throughout (assay type): cell-based
Assay [1] deals with GABA-A receptor; alpha-3/beta-3/gamma-2 (Homo sapiens) (UniProt P18507+P28472+P34903). Kind of assay: Efficacy was measured as modulation of the current in response to GABA at hGABA alpha-3-beta-3-gamma-2 receptor expressed in Xenopus oocytes. The note with it: Oocyte. The method, boiled down:
(§1)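 Two-electrode voltage clamp on Xenopus oocytes expressing each receptor combination. […] Value is percent increase or decrease of the EC20 GABA current.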

Assay [2] concerns the target T1, GABA-A receptor; alpha-5/beta-3/gamma-2 (Homo sapiens, UniProt P18507+P28472+P31644).
T1 sequence (P18507 whole entry): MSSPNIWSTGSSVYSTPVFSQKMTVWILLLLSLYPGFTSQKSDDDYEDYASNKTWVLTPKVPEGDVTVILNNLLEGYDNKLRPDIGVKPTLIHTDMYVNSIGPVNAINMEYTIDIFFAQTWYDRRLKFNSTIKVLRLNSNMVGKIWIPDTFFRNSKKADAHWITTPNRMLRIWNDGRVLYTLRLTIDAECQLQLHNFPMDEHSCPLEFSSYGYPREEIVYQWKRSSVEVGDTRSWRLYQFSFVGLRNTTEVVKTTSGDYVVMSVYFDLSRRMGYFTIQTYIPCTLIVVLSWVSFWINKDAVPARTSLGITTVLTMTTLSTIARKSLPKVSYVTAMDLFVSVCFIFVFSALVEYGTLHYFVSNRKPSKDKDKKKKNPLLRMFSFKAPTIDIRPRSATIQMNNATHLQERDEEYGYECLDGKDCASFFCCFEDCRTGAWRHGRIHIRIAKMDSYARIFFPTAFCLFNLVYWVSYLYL
T1 sequence (P28472 whole entry): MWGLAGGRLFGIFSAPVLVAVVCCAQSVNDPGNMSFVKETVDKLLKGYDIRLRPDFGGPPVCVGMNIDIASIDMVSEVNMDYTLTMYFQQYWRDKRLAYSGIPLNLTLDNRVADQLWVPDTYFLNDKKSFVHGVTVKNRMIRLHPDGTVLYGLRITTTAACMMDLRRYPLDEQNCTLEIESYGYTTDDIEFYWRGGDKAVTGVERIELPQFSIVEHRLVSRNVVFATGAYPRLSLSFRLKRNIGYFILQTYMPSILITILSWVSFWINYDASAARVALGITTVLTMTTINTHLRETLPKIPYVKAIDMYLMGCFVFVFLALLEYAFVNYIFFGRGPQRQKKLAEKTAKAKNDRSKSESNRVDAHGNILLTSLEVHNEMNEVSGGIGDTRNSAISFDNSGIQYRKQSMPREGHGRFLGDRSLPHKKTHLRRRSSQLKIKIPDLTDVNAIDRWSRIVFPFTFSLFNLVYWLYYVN
T1 sequence (P31644 whole entry): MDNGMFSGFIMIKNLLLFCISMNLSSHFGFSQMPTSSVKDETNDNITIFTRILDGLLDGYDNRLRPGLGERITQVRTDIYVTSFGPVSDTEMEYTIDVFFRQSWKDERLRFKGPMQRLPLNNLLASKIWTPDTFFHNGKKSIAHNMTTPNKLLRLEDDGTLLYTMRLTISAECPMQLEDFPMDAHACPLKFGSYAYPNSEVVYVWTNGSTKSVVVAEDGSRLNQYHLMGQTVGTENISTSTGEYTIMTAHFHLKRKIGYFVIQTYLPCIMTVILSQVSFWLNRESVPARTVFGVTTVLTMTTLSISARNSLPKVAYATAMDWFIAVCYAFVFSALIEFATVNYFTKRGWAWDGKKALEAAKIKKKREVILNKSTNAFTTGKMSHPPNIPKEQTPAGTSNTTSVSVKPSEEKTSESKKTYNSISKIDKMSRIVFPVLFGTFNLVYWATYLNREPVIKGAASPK
Description: Inhibition of [3H]Ro-151788 binding to recombinant human gamma-aminobutyric-acid A receptor alpha-5-beta-3-gamma-2 subtype expressed in L (tk-) cells.

In assay [3] the target is T2, GABA-A receptor; alpha-3/beta-3/gamma-2 (Homo sapiens, UniProt P18507+P28472+P34903).
T2 sequence (P18507 whole entry): T1 sequence (P18507 whole entry)
T2 sequence (P28472 whole entry): T1 sequence (P28472 whole entry)
T2 sequence (P34903 whole entry): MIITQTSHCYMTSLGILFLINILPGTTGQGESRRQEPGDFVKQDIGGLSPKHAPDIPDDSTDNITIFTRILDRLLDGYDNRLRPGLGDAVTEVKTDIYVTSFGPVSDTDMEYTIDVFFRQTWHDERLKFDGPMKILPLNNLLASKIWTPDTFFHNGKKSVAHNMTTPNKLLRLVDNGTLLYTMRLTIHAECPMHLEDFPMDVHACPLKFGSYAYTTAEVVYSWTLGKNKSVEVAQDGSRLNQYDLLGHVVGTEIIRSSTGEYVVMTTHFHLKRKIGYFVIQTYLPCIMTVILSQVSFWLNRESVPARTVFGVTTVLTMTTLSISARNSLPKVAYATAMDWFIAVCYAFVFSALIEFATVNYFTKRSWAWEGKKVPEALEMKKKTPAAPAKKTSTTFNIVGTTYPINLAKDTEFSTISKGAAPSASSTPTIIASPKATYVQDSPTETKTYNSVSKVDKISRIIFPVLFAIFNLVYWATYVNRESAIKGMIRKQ
Kind of assay: Inhibition of [3H]Ro-151788 binding to recombinant human gamma-aminobutyric-acid A receptor alpha-3-beta-3-gamma-2 subtype expressed in L (tk-) cells.

The target in assay [4] is GABA-A receptor; alpha-1/beta-3/gamma-2 (Homo sapiens) (UniProt P14867+P18507+P28472). Description: Efficacy was measured as modulation of the current in response to GABA at hGABA alpha-1-beta-3-gamma-2 receptor expressed in Xenopus oocytes. The note with it: Oocyte. The gist of the method: as §1
The target of assay [5] is T3, GABA-A receptor; alpha-1/beta-3/gamma-2 (Homo sapiens, UniProt P14867+P18507+P28472).
T3 sequence (P14867 whole entry): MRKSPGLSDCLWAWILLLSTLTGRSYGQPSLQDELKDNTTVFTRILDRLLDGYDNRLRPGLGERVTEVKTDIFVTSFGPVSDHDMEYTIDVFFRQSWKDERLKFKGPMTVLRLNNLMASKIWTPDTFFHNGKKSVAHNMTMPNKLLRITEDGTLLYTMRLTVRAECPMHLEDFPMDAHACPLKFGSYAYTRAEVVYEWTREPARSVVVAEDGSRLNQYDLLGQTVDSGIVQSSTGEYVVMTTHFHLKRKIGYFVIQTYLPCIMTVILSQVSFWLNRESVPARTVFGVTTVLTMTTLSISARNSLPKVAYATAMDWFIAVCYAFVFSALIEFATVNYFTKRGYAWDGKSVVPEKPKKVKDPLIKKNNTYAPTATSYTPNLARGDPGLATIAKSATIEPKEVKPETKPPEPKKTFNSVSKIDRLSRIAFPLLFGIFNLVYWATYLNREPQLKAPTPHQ
T3 sequence (P18507 whole entry): T1 sequence (P18507 whole entry)
T3 sequence (P28472 whole entry): T1 sequence (P28472 whole entry)
Description: Inhibition of [3H]Ro-151788 binding to recombinant human gamma-aminobutyric-acid A receptor alpha-1-beta-3-gamma-2 subtype expressed in L (tk-) cells.

Assay [6] concerns the target GABA-A receptor; alpha-2/beta-3/gamma-2 (Homo sapiens) (UniProt P18507+P28472+P47869). Kind of assay: Efficacy was measured as modulation of the current in response to GABA at hGABA alpha-2-beta-3-gamma-2 receptor expressed in Xenopus oocytes. The note with it: Oocyte. The gist of the method: as §1
Assay [7] has as its target GABA-A receptor; alpha-5/beta-3/gamma-2 (Homo sapiens) (UniProt P18507+P28472+P31644). Description: Efficacy was measured as modulation of the current in response to GABA at hGABA alpha-5-beta-3-gamma-2 receptor expressed in Xenopus oocytes. The following applies: Oocyte. The gist of the method: as §1
For assay [8], the target named is T4, GABA-A receptor; alpha-2/beta-3/gamma-2 (Homo sapiens, UniProt P18507+P28472+P47869).
T4 sequence (P18507 whole entry): T1 sequence (P18507 whole entry)
T4 sequence (P28472 whole entry): T1 sequence (P28472 whole entry)
T4 sequence (P47869 whole entry): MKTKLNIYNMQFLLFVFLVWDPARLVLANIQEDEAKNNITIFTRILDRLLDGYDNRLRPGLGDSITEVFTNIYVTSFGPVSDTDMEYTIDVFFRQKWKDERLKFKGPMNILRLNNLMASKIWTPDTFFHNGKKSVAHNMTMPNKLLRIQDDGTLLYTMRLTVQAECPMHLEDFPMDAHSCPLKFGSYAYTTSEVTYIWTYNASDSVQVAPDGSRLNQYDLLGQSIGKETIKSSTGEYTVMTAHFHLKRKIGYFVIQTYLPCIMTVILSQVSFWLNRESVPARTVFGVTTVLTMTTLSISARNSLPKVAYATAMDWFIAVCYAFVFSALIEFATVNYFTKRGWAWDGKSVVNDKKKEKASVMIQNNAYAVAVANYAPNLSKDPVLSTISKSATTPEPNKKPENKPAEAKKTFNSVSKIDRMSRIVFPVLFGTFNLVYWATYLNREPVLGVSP
Description: Inhibition of [3H]Ro-151788 binding to recombinant human gamma-aminobutyric acid A receptor alpha-2-beta-3-gamma-2 subtype expressed in L (tk-) cells.

For `Cc1ccc(-c2nnc3c4c(c(OCc5ccccn5)nn23)C2CCC4CC2)cc1`, the Efficacy is 40% in assay [1], 9% in assay [4], 14% in assay [6] and 6% in assay [7]. Besides, the Ki came out at 4.7 nM in assay [2], 32 nM in assay [3], 310 nM in assay [5] and 120 nM in assay [8].
Consider `c1ccc(-c2nnc3c4c(c(OCc5ccccn5)nn23)C2CCC4CC2)cc1`, for which the Ki in assay [2] was found to be 1.2 nM; in assay [3] it was 13 nM; in assay [5], 71 nM; in assay [8], 26 nM. Further, the Efficacy in assay [7] turned out to be 18%.
With `CN1C(=O)CN=C(c2ccccc2)c2cc(Cl)ccc21`, the Efficacy in assay [1] amounted to 118%; in assay [4] it was 103%; in assay [6], 138%; in assay [7], 106%.
Take `Cc1cc(C)n(COc2nn3c(-c4ccccc4)nnc3c3c2C2CCC3CC2)n1`: the Efficacy in assay [1] was found to be 7%; in assay [4] it was 31%; in assay [7] it was 1%. Also, the Ki in assay [2] amounted to 0.26 nM; in assay [3], 2.3 nM; in assay [5] it was 23 nM; in assay [8] it was 7.5 nM.
For the molecule `N#Cc1cccc(COc2nn3c(-c4ccccc4)nnc3c3c2C2CCC3CC2)c1`, the figures for the Efficacy in assay [1], in assay [4] and in assay [7] were 38%, 23% and 23%, respectively. Also, the Ki in assay [2] was 7.8 nM; in assay [3], 66 nM; in assay [5] it was above 1000 nM; in assay [8], 180 nM.
With `c1ccc(-c2nnc3c4c(c(OCc5ncccc5OCC5CC5)nn23)C2CCC4CC2)cc1`, the Efficacy worked out at 139% in assay [1], 175% in assay [4] and 50% in assay [7]. In addition, the Ki amounted to 0.75 nM in assay [2], 2.3 nM in assay [3], 6.9 nM in assay [5] and 5.6 nM in assay [8].
`CN(C)Cc1cccc(COc2nn3c(-c4ccccc4)nnc3c3c2C2CCC3CC2)c1`: the Efficacy is -16% in assay [1] and -25% in assay [7]. In addition, the Ki in assay [2] stood at 4.5 nM; in assay [3] it was 24 nM; in assay [5], 190 nM; in assay [8], 64 nM.
`CCCn1ncnc1COc1nn2c(-c3ccccc3)nnc2c2c1C1CCC2CC1`: the Efficacy amounted to 78% in assay [1] and 41% in assay [4]. For the same molecule, the Ki in assay [2] came out at 0.19 nM; in assay [3], 1.4 nM; in assay [5], 0.9 nM; in assay [8] it was 2.5 nM.
For the molecule `COCCOc1cccnc1COc1nn2c(-c3ccccc3)nnc2c2c1C1CCC2CC1`, the results for the Efficacy in assay [1] and in assay [4] were 97% and 77%, respectively. In addition, the Ki in assay [2] turned out to be 0.5 nM; in assay [3] it was 3.9 nM; in assay [5], 13 nM; in assay [8] it was 9.8 nM.
Take `Cc1cnc(COc2nn3c(-c4ccccc4)nnc3c3c2C2CCC3CC2)c(C)c1`: the Efficacy is -2% in assay [1] and 34% in assay [4]. The inhibitory constant (Ki) in assay [2] came to 0.2 nM; in assay [3] it was 0.71 nM; in assay [5], 3.4 nM; in assay [8], 3.4 nM.
Regarding `Cc1cccnc1COc1nn2c(-c3ccccc3)nnc2c2c1C1CCC2CC1`, the Efficacy in assay [1] came to 7%; in assay [4], 17%. The Ki in assay [2] is 0.46 nM; in assay [3], 2.1 nM; in assay [5] it was 9.8 nM; in assay [8] it was 2 nM.
In the case of `c1ccc(COc2nn3c(-c4cccnc4)nnc3c3c2C2CCC3CC2)nc1`, the Efficacy came to 9% in assay [1], 36% in assay [4] and 31% in assay [7]. The Ki in assay [2] was determined as 2.7 nM; in assay [3], 38 nM; in assay [5], 260 nM; in assay [8] it was 54 nM.
For `c1ccc(-c2nnc3c4c(c(OCc5ncc[nH]5)nn23)C2CCC4CC2)cc1`, the Efficacy in assay [1] came out at 29%; in assay [4] it was 35%. The Ki in assay [2] amounted to 0.87 nM; in assay [3], 6.7 nM; in assay [5], 53 nM; in assay [8], 18 nM.
In the case of `c1ccc(-c2nnc3c4c(c(OCc5nccc6ccccc56)nn23)C2CCC4CC2)cc1`, the Efficacy in assay [1] was 14%; in assay [4], 45%. Also, the inhibitory constant (Ki) was determined as 0.69 nM in assay [2], 4.5 nM in assay [3], 29 nM in assay [5] and 7.5 nM in assay [8].
